Data reported in BindingDB's records for doi:10.1016/j.bmcl.2005.08.013 (Kosan Biosciences, 2005).

The compounds below were run against Heat shock protein HSP 90-alpha (Homo sapiens, UniProt P07900) (assay: Binding affinity for human heat shock protein 90 in scintillation proximity assay).
How it was run: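 Purified full-length human Hsp90 was used as the target protein. Binding was measured by scintillation proximity assay.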

Kd [µM] | Structure (SMILES)
> 100 | CO[C@H]1C=CC=C(C)C(=O)Nc2cc(O)c(N=CCN(C)C)c(c2O)C[C@@H](C)C[C@H](OC)[C@H](O)[C@@H](C)/C=C(\C)[C@@H]1OC(=O)NCCN(C)C [(2-Dimethylamino-ethyl)-carbamic acid (4E,6Z)-(13S,14S,17R,19S)-19-(2-dimethylamino-ethylamino)-13-(S)-hydroxy-8,14-dimethoxy-4,12,16-trimethyl-10-(R)-methyl-3,20,22-trioxo-2-aza-bicyclo[16.3.1]docosa-1(21),4,6,10,18-pentaen-9-yl ester]
> 100 | CO[C@H]1C=CC=C(C)C(=O)Nc2cc(O)c(N=CCN(C)C)c(c2O)C[C@@H](C)C[C@H](OC)[C@H](O)[C@@H](C)/C=C(\C)[C@@H]1OC(=O)NCCO [(2-Hydroxy-ethyl)-carbamic acid (4E,6Z)-(13S,14S,17R,19S)-19-(2-dimethylamino-ethylamino)-13-(S)-hydroxy-8,14-dimethoxy-4,12,16-trimethyl-10-(R)-methyl-3,20,22-trioxo-2-aza-bicyclo[16.3.1]docosa-1(21),4,6,10,18-pentaen-9-yl ester]
> 100 | CO[C@H]1C=CC=C(C)C(=O)Nc2cc(O)c(N=CCN(C)C)c(c2O)C[C@@H](C)C[C@H](OC)[C@H](O)[C@@H](C)/C=C(\C)[C@@H]1OC(=O)NCC(N)=O [Carbamoylmethyl-carbamic acid (4E,6Z)-(13S,14S,17R,19S)-19-(2-dimethylamino-ethylamino)-13-(S)-hydroxy-8,14-dimethoxy-4,12,16-trimethyl-10-(R)-methyl-3,20,22-trioxo-2-aza-bicyclo[16.3.1]docosa-1(21),4,6,10,18-pentaen-9-yl ester]
> 100 | CO[C@H]1C=CC=C(C)C(=O)Nc2cc(O)c(N=CCN(C)C)c(c2O)C[C@@H](C)C[C@H](OC)[C@H](O)[C@@H](C)/C=C(\C)[C@@H]1OC(=O)NN [Hydrazinecarboxylic acid (4E,6Z)-(13S,14S,17R,19S)-19-(2-dimethylamino-ethylamino)-13-(S)-hydroxy-8,14-dimethoxy-4,12,16-trimethyl-10-(R)-methyl-3,20,22-trioxo-2-aza-bicyclo[16.3.1]docosa-1(21),4,6,10,18-pentaen-9-yl ester]
> 100 | CNC(=O)O[C@H]1/C(C)=C/[C@H](C)[C@@H](O)[C@@H](OC)C[C@H](C)Cc2c(O)c(cc(O)c2N=CCN(C)C)NC(=O)C(C)=CC=C[C@@H]1OC [Methyl-carbamic acid (4E,6Z)-(13S,14S,17R,19S)-19-(2-dimethylamino-ethylamino)-13-(S)-hydroxy-8,14-dimethoxy-4,12,16-trimethyl-10-(R)-methyl-3,20,22-trioxo-2-aza-bicyclo[16.3.1]docosa-1(21),4,6,10,18-pentaen-9-yl ester]

Second part, the compound before the results:

Structure (SMILES) | Kd [µM]
CO[C@H]1C=CC=C(C)C(=O)Nc2cc(O)c(N=CCN(C)C)c(c2O)C[C@@H](C)C[C@H](OC)[C@H](O)[C@@H](C)/C=C(\C)[C@@H]1OC(=O)c1ccc[nH]1 [1H-Pyrrole-2-carboxylic acid (E)-(8R,10R,15S,20S)-19-(2-dimethylamino-ethylamino)-13-(S)-hydroxy-8,14-dimethoxy-4,12,16-trimethyl-10-(S)-methyl-3,20,22-trioxo-2-aza-bicyclo[16.3.1]docosa-1(21),4,6,10,18-pentaen-9-yl ester] | > 100
CO[C@H]1C=CC=C(C)C(=O)Nc2cc(O)c(N=CCN(C)C)c(c2O)C[C@@H](C)C[C@H](OC)[C@H](O)[C@@H](C)/C=C(\C)[C@@H]1OC(=O)c1cnc[nH]1 [3H-Imidazole-4-carboxylic acid (E)-(8R,10R,15S,20S)-19-(2-dimethylamino-ethylamino)-13-(S)-hydroxy-8,14-dimethoxy-4,12,16-trimethyl-10-(S)-methyl-3,20,22-trioxo-2-aza-bicyclo[16.3.1]docosa-1(21),4,6,10,18-pentaen-9-yl ester] | > 100
CONC(=O)O[C@H]1/C(C)=C/[C@H](C)[C@@H](O)[C@@H](OC)C[C@H](C)Cc2c(O)c(cc(O)c2N=CCN(C)C)NC(=O)C(C)=CC=C[C@@H]1OC [Geldanamycin derivative] | > 100
CO[C@H]1C=CC=C(C)C(=O)Nc2cc(O)c(N3CCC3)c(c2O)C=C(C)C[C@H](OC)[C@H](O)[C@@H](C)/C=C(\C)[C@@H]1OC(=O)NO [Geldanamycin derivative] | > 100
CO[C@H]1C=CC=C(C)C(=O)Nc2cc(O)c(N=CCF)c(c2O)C[C@@H](C)C[C@H](OC)[C@H](O)[C@@H](C)/C=C(\C)[C@@H]1OC(=O)NO [Geldanamycin derivative] | > 100
CO[C@H]1C=CC=C(C)C(=O)Nc2cc(O)c(N=CCF)c(c2O)C[C@@H](C)C[C@H](OC)[C@H](O)[C@@H](C)/C=C(\C)[C@@H]1OC(=O)NN [Hydrazinecarboxylic acid (4E,6Z)-(13S,14S,17R,19S)-19-(2-fluoro-ethylamino)-13-(S)-hydroxy-8,14-dimethoxy-4,12,16-trimethyl-10-(R)-methyl-3,20,22-trioxo-2-aza-bicyclo[16.3.1]docosa-1(21),4,6,10,18-pentaen-9-yl ester] | > 100
CO[C@H]1C=CC=C(C)C(=O)Nc2cc(O)c(N3CCC3)c(c2O)C=C(C)C[C@H](OC)[C@H](O)[C@@H](C)/C=C(\C)[C@@H]1OC(=O)NN [Hydrazinecarboxylic acid (4E,6Z)-(13S,14S,17R,19S)-19-azetidin-1-yl-13-(S)-hydroxy-8,14-dimethoxy-4,12,16-trimethyl-10-(R)-methyl-3,20,22-trioxo-2-aza-bicyclo[16.3.1]docosa-1(21),4,6,10,18-pentaen-9-yl ester] | > 100
CO[C@H]1C=CC=C(C)C(=O)Nc2cc(O)c(N=CCN(C)C)c(c2O)C[C@@H](C)C[C@H](OC)[C@H](O)[C@@H](C)/C=C(\C)[C@@H]1OC(=O)N(C)N [N-Methyl-hydrazinecarboxylic acid (4E,6Z)-(13S,14S,17R,19S)-19-(2-dimethylamino-ethylamino)-13-(S)-hydroxy-8,14-dimethoxy-4,12,16-trimethyl-10-(R)-methyl-3,20,22-trioxo-2-aza-bicyclo[16.3.1]docosa-1(21),4,6,10,18-pentaen-9-yl ester] | > 100
